Type in all cases: functional
Holding throughout (details): time 7-14 day

For experiment [1], the system named is Mycobacterium tuberculosis. Briefly: Antimycobacterial activity against N-cycloheptyl-4,6-dimethyl-1H-indole-2-carboxamide-resistant Mycobacterium tuberculosis IAR2 harboring MmpL3 S288T mutant assessed as bacterial growth inhibition incubated for 7 to 14 days by MABA assay.
Experiment [2] has as its system Mycobacterium tuberculosis. Briefly: Antimycobacterial activity against extensively drug resistant Mycobacterium tuberculosis R506 assessed as bacterial growth inhibition incubated for 7 to 14 days by MABA assay. A digest of the protocol: (§1)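 Clinical M. tuberculosis isolates were tested in a microplate Alamar Blue assay (MABA), with isoniazid, rifampin, levofloxacin, ofloxacin and kanamycin as positive controls. The MIC is the lowest concentration giving at least a 90% reduction of the bacterial growth signal, averaged over three individual measurements.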
In general terms: Resazurin is reduced to fluorescent resorufin, in cell work by metabolically active cells.

The subject of experiment [3] is Mycobacterium tuberculosis. Put plainly: Antimycobacterial activity against extensively drug resistant Mycobacterium tuberculosis TF274 assessed as bacterial growth inhibition incubated for 7 to 14 days by MABA assay. A digest of the protocol: as §1
Experiment [4] relates to Mycobacterium tuberculosis. Briefly: Antimycobacterial activity against multidrug resistant Mycobacterium tuberculosis KZN494 assessed as bacterial growth inhibition incubated for 7 to 14 days by MABA assay. A digest of the protocol:
as §1

For experiment [5], the system named is Mycobacterium tuberculosis. Put plainly: Antimycobacterial activity against multidrug resistant Mycobacterium tuberculosis V2475 assessed as bacterial growth inhibition incubated for 7 to 14 days by MABA assay. A digest of the protocol:
as §1

The text below walks through data of ChEMBL document CHEMBL5321226, “Structure-directed identification of pyridine-2-methylamine derivatives as MmpL3 inhibitors for use as antitubercular agents” (Eur J Med Chem, 2023).

Values after ≈ are worked out from the molar mass of the structure shown. Some results are limits rather than exact numbers.

By MIC90 is commonly meant an inhibitory concentration at the 90% level, which refers to growth in some studies and to a panel of isolates in others.

Regarding `Cc1cc(C)c2cc(C(=O)NC3CCCCCC3)[nH]c2c1`, in experiment [1], the MIC90 came out at 0.013 µg/mL (≈ 0.0457 µM).
Take `c1ccc(-c2ccc(-c3ccnc(CN4CCC5(CCCC5)CC4)c3)cc2)cc1`: the MIC90 was 0.031 µg/mL (≈ 0.081 µM) in experiment [2]; 0.004 µg/mL (≈ 0.0105 µM) in experiment [3]; 0.016 µg/mL (≈ 0.0418 µM) in experiment [4]; 0.063 µg/mL (≈ 0.165 µM) in experiment [5]; 1 µg/mL (≈ 2.61 µM) in experiment [1].
In the case of `NNC(=O)c1ccncc1` [ISONIAZID], the MIC90 in experiment [2] was determined as 8 µg/mL (≈ 58.3 µM); in experiment [3] it was 8 µg/mL (≈ 58.3 µM); in experiment [4], 16 µg/mL (≈ 117 µM); in experiment [5] it was 16 µg/mL (≈ 117 µM); in experiment [1], 0.04 µg/mL (≈ 0.292 µM).
Consider `NC[C@H]1O[C@H](O[C@H]2[C@H](O)[C@@H](O[C@H]3O[C@H](CO)[C@@H](O)[C@H](N)[C@H]3O)[C@H](N)C[C@@H]2N)[C@H](O)[C@@H](O)[C@@H]1O` [KANAMYCIN], for which the MIC90 in experiment [2] was over 128 µg/mL; in experiment [3], over 128 µg/mL; in experiment [4], 2 µg/mL (≈ 4.13 µM); in experiment [5], 2 µg/mL (≈ 4.13 µM).
With `C[C@H]1COc2c(N3CCN(C)CC3)c(F)cc3c(=O)c(C(=O)O)cn1c23` [LEVOFLOXACIN ANHYDROUS], the MIC90 is 2 µg/mL (≈ 5.53 µM) in experiment [2] and 1 µg/mL (≈ 2.77 µM) in experiment [3].
Consider `CC1COc2c(N3CCN(C)CC3)c(F)cc3c(=O)c(C(=O)O)cn1c23` (stereo not given) [OFLOXACIN], for which the MIC90 turned out to be 4 µg/mL (≈ 11.1 µM) in experiment [2], 8 µg/mL (≈ 22.1 µM) in experiment [3], 0.5 µg/mL (≈ 1.38 µM) in experiment [4] and 0.5 µg/mL (≈ 1.38 µM) in experiment [5].
Take `CO[C@H]1/C=C/O[C@@]2(C)Oc3c(C)c(O)c4c(O)c(c(/C=N/N5CCN(C)CC5)c(O)c4c3C2=O)NC(=O)/C(C)=C\C=C\[C@H](C)[C@H](O)[C@@H](C)[C@@H](O)[C@@H](C)[C@H](OC(C)=O)[C@@H]1C` [RIFAMPIN]: the MIC90 is over 128 µg/mL in experiment [2], over 128 µg/mL in experiment [3], 128 µg/mL (≈ 156 µM) in experiment [4] and 4 µg/mL (≈ 4.86 µM) in experiment [5].
